Bioassay records deposited in PubChem BioAssay by The Scripps Research Institute Molecular Screening Center.
Most compounds without a hit are left out; they make up all but 2% or so of the library.
CHRM5 PAM: positive allosteric modulators of human muscarinic M5 receptor; activation, % at 3 µM; 360,000 tested, 0.3% active; AID 624038; P08912; CHO-K1 hM5, Fluo-8 calcium, ACh EC20 PAM; 0% = ACh EC20, 100% = ACh EC100;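 active means activation above the run cutoff, the mean activation of all test compounds plus 3 SD, cut at about 18% in these data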
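Measured by: Fluo-8 calcium fluorescence; material: human M5 receptor in CHO-K1 cells; schedule: Post-acetylcholine fluorescence recording 140 s; benchmarks: low control EC20 acetylcholine (0%), high control EC100 acetylcholine (100%); read-out: Max/basal fluorescence ratio as % of EC20–EC100 ACh window; compound: single dose, 3 µM nominal final test concentration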
M1 antag: antagonists of human M1 muscarinic receptor | P11229 | CHO-K1 hM1, Fluo-8 calcium fluorescence, ACh EC80 antagonist | inhibition, % at 3 µM | 360,000 tested, 1.3% active | AID 588852;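 active means percent inhibition above its own plate's cutoff, namely the mean of that plate's compound wells plus 3 SD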;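 further: peak over basal fluorescence ratio during 140 s after agonist addition; 0% = ACh EC80 plus DMSO and 100% = DMSO alone without agonist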
Target sequence (P11229 whole entry, looked up): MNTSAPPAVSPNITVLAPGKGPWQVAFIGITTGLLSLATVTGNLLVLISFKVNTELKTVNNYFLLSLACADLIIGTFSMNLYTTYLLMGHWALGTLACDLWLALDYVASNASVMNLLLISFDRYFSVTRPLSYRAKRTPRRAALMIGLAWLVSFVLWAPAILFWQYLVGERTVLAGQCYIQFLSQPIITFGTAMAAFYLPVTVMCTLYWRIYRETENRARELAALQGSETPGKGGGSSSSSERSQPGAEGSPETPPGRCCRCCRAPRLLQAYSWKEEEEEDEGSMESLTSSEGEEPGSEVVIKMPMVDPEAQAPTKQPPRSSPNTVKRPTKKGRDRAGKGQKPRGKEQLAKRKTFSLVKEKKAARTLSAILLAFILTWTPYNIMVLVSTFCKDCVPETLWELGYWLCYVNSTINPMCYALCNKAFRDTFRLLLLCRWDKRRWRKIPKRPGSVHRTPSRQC
CHRM1 agonist: human M1 muscarinic receptor agonism. P11229. CHO-K1 hM1, Fluo-8 calcium fluorescence, agonist mode; 0% DMSO, 100% acetylcholine EC100. activation, % at 3 µM. 360,000 tested, 0.33% active;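 active means activation above the run's mean compound activation plus 3 SD, cut at about 16% in these data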;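 further: peak over basal fluorescence ratio within a 140 s kinetic read after compound addition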
CHRM1 PAM: human CHRM1 positive allosteric modulation | P11229 | CHO-K1 hM1, Fluo-8 calcium fluorescence, ACh EC20; 0% = ACh EC20, 100% = maximal ACh | activation, % at 3 µM | 360,000 tested, 0.088% active | AID 588819; in the data active means activation above about 19%, passing the limit was not always enough
M5 ag: CHRM5 agonism in calcium assay; activation, % at 3 µM; 360,000 tested, 0.19% active; P08912; AID 624037; CHO-K1 hM5 cells, Fluo-8 calcium fluorescence; 0% DMSO wells, 100% maximal acetylcholine response;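 active means activation above the run's mean over test compounds plus 3 SD, cut at about 23% in these data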;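 further: signal is peak over basal fluorescence ratio across the kinetic read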
M5 antag: CHRM5 antagonism in calcium assay; P08912; CHO-hM5 cells, Fluo-8 calcium fluorescence, ACh EC80; inhibition, % at 3 µM; 360,000 tested, 0.59% active; AID 624040;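 active means inhibition above a per-plate cutoff, the mean of that plate's test compounds plus 3 SD, cut at about 27% in these data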;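 further: 0% = acetylcholine EC80 with DMSO and 100% = DMSO without agonist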
* = called active by the depositor; x = no result shown; ! = a repeat was not active.

SMILES | CHRM5 PAM | M1 antag | CHRM1 agonist | CHRM1 PAM | M5 ag | M5 antag
COc1ccc(S(=O)(=O)N2CCCC2CNC(=O)C(=O)NCCc2ccccc2)cc1 (centres undefined) | -16 | 14 | -1 | -8 | -4 | 14
CSc1cccc(NS(=O)(=O)c2cc(Br)cnc2N)c1 | -18 | 63* | -6 | -24 | -10 | 23
COC(=O)[C@@]12C[C@@H](CC(=O)NCCc3ccccc3OC)C(=O)N(Cc3ccco3)C1=CCC(C)(C)C2 | -1 | x | x | x | -1 | -4
CCOC(=O)c1cc(N2CCCCC2)nc2ccccc12 | -8 | 1 | -4 | -3 | -3 | 28*
Cc1cc(C)c(OCC(=O)Nc2ccc(NC(=O)c3ccco3)cc2)c([N+](=O)[O-])c1 | 26* | 11 | -9 | -8 | 0 | -2
O=C(c1ccc2c(=O)n3c(nc2c1)CCCCC3)N1CCN(c2cccc(Cl)c2)CC1 | -11 | 32* | -13 | -27 | -1 | -2
O=S1(=O)CC(N2CCN(CCO)CC2)CN1Cc1cn(Cc2ccccc2C(F)(F)F)nn1 (centres undefined) | 0 | -3 | -7 | 4 | 1 | -4
O=C(N1CCc2[nH]c3ccccc3c2C1)C(F)(F)F | -9 | 8 | 46* | -12 | 22 | 18
O=c1c2cc(Br)ccc2nc(-c2cccc(C(F)(F)F)c2)n1O | 1 | -5 | 25* | 0 | -1 | 7
Cc1ccc(S(=O)(=O)N2CCCC(C(=O)N3CCN(c4ccccc4)CC3)C2)cc1 (centres undefined) | -12 | 9 | -2 | -8 | -6 | 29*
CC(C)C[C@H](NC(=O)/C=C/[C@H]1O[C@@H](n2ccc(=O)[nH]c2=O)[C@H](O)[C@@H]1O)C(=O)O | 2 | -14 | 17* | 7 | 2 | 9
Nc1ncnc2c1ncn2[C@@H]1O[C@H](C(=O)N2CCC[C@@H]2C(=O)OCc2ccccc2)[C@@H](O)[C@H]1O | -5 | -11 | -4 | 0 | 2 | -3
CCc1nc2ccc(C(=O)NCCOc3ccc(OC)cc3)cn2c1N(C)CCCc1ccccc1 | -6 | 35* | -7 | -18 | -2 | 10
COc1ccc(CCNc2oc(COc3ccc(Br)cc3)nc2C#N)cc1OC | -22 | 36* | -4 | -24 | 1 | 18
COc1ccc(NC(=O)CN(C)C(=O)c2cc(-c3ccc(OC)cc3)nc3ccccc23)cc1 | -29 | 29* | -2 | -10 | 0 | 23
O=C(NCCSCc1ccccc1)c1ccc(C2SCC(=O)N2Cc2ccccc2)cc1 (centres undefined) | -24 | 60* | -8 | -34 | -6 | 14
O=C(NC1CCCC1)C1C(c2ccc(C(F)(F)F)cc2)=Nc2ccccc2N1C(=O)c1ccccc1 (centres undefined) | -2 | x | x | x | -2 | -10
O=C(Nc1ccccc1)Nc1ncc([N+](=O)[O-])s1 | -15 | 27 | 10 | -20 | 11 | 28*
CCSC1OC(C(COC(C)=O)OC(C)=O)C(OC(C)=O)C1NC(C)=S (centres undefined) | 4 | 2 | -1 | 0 | 1 | 8
COC(=O)[C@@]12C[C@@H](CC(=O)NCc3cccc4ccccc34)C(=O)N(Cc3ccco3)C1=CCC(C)(C)C2 | 0 | x | x | x | 0 | -2
OC1C(O)C(O)C(O)C(O)C1O (centres undefined) | 6 | 100*! | -1 | -1 | 0 | -10
CN(C)c1ccc(NC(=O)c2sc(SCC(=O)Nc3ccc(Br)cc3)nc2N)cc1 | -13 | 13 | -3 | -4 | -3 | 8
O=C(/C=C/c1cn(-c2ccccc2)nc1-c1ccccc1)Nc1ccc(C(=O)O)cc1 | -22 | 98* | -5 | -21 | -4 | 10
COc1ccc(NC(=O)COc2ccccc2Cc2ccccc2)cc1S(N)(=O)=O | -13 | 37* | 6 | -17 | 9 | 30*
NC(=O)c1ccsc1NC(=O)COC(=O)/C=C/c1ccccc1 | -30 | 50* | 1 | -23 | 7 | 23
SMILES | CHRM5 PAM | M1 antag | CHRM1 agonist | CHRM1 PAM | M5 ag | M5 antag
CCOc1ccccc1/C=N/NC(=O)c1cccc(S(=O)(=O)N(CC)CC)c1 | -5 | 0 | -5 | -3 | -6 | 2
CCCC(=O)Nc1ccc(-c2csc(NNC(C)=O)n2)cc1 | 21* | -16 | 3 | 18 | 5 | -12
Cc1ccc(Nc2nc(N)nc(N)c2N=O)cc1C | 1 | -5 | 13 | 4 | 6 | -7
Cc1c(C(=O)Nc2ccc3c(c2)OCCO3)sc2nc(-c3ccccc3)cn12 | -25 | 42* | 0 | -24 | 6 | 28*
CCCS(=O)(=O)NC(=O)C1(C)CCN(C(=O)c2cc(C(C)(C)C)nn2C)C1 (centres undefined) | 8 | -8 | 1 | 14 | 0 | -8
O=C(COC(=O)c1ccccc1)Nc1ncc([N+](=O)[O-])s1 | 5 | -8 | 9 | -8 | 14 | 2
O=C(Cc1nc(-c2ccc([N+](=O)[O-])cc2)cs1)Nc1ccccc1 | -9 | -4 | 18* | 7 | -1 | 3
CN(C)CCCN(C(=O)c1ccco1)c1nc2c(F)cc(F)cc2s1 | 3 | 3 | 7 | 2 | -2 | 4
CCOC(=O)[C@]12CCC=C1N(Cc1cccc3ccccc13)C(=O)[C@H](CC(=O)NCc1ccc(OC)c(OC)c1)C2 | -11 | x | x | x | 0 | -4
Cc1nc2scc(-c3ccccc3)c2c(=O)o1 | 23* | 21 | 0 | -3 | -2 | 11
COc1ccc(CCNC(=O)c2ccc(NC(=O)CC3SC(N4CCCC4)=NC3=O)cc2)cc1OC (centres undefined) | 11 | -20 | 2 | 16 | 7 | -3
CC(C)(C)OC(=O)CNC(=O)c1[nH]cnc1C(=O)NCCCCCN | -11 | 2 | -7 | 2 | 1 | 19
O=C(Nc1ccc(F)cc1)C(c1cccc(F)c1)N1CCN(c2ccncc2)CC1 (centres undefined) | 5 | x | x | x | -2 | 3
O=C1C=CC(c2c[nH]c3ccccc23)CC1 (centres undefined) | 6 | x | x | x | 1 | -1
COc1ccc(NC(=S)NC(NC(=O)c2ccc(Cl)cc2Cl)C(Cl)(Cl)Cl)c([N+](=O)[O-])c1 (centres undefined) | -21 | -6 | 0 | -5 | 6 | 28*
O=C(c1ccncc1)N1CCN(CCc2ccccc2)CC1 | 0 | -16 | -6 | 11 | 0 | -1
Cc1cc(-c2cn3ccccc3n2)c(C)n1-c1ccccc1 | -15 | 34* | -6 | -19 | -6 | -1
CCCCCCCCCCOC(=O)Cn1c(COc2ccc(Cl)cc2)[n+](C)c2ccccc21 | -15 | 43* | -4 | -20 | -8 | 21
